In the library only some 2.6% were active in any assay of this set; here they are far more common.
Env fusion inh: inhibitors of HIV-1 Env-driven cell-cell fusion, primary screen, HeLa-JRFL effector, CEM21 target cells, luciferase | inhibition, % at 12.3 µM | 360,000 tested, 1.1% active;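 active = mean replicate inhibition score of at least 50 and every replicate individually at or above 50; inconclusive = only one of the two criteria met; inactive = mean below 50 and not all replicates reaching 50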
Vif imaging: HIV Vif self-association inhibitors, primary screen, imaging, HEK293T, single point; 340,000 tested, 0.35% active; AID 602346, 2012; HEK293T cells, Vif self-association by quenched fluorescence, 24 h; inhibition, % at 7.49 µM; in the data active = inhibition above about 50%, passing the limit was not always enough; inconclusive = no clear call, values can overlap the other calls; inactive = below about 31%
miR-122 sensor: miR-122 Renilla sensor signal increase in Huh7, primary screen, miR-122 inhibitor project, cell-based, single point, plate reader; Huh7 miR-122 Renilla luciferase sensor, 48 h; neutral wells = 0, positive control = 100; activation (reporter increase), % at 12.5 µM; 340,000 tested, 0.3% active; AID 602342, 2012;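 active = mean replicate activation score at least 90 and every replicate individually at or above 90; inconclusive = only one of the two criteria met; inactive = neither criterion met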;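 also: higher luciferase means less miR-122 activity so hits act as miR-122 inhibitors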
S100A4 MyoIIA: inhibitors of S100A4-myosin IIA peptide binding, primary screen, biochemical, fluorescence polarization, TAMRA-MyoIIA peptide; Protein S100-A4 (Homo sapiens), P26447; inhibition, % at 10.7 µM; 360,000 tested, 0.14% active;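 active = mean inhibition of at least 70% across replicates, with every replicate also reaching that level; inconclusive = mean inhibition reaches 70% but some replicates fall short; inactive = mean inhibition below 70%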
Target sequence (P26447 whole entry, looked up): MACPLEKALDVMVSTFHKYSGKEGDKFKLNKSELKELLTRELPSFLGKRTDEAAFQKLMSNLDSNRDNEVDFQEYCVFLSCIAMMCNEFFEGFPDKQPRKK
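Material: S100A4 monomer (human). Medium: Calcium-containing HEPES buffer, pH 7.2. Probe or stimulus: labelled myosin peptide probe, 5 nM. Compound dosing: one concentration per compound. Timing: polarization read 5 min after assay mix addition, stable 5–60 min. Benchmarks: DMSO as neutral control, TFP as positive control.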
FN deposit inh: inhibitors of fibronectin matrix deposition, primary screen, AH1F cells, Alexa488-fibronectin fluorescence, plate reader; AH1F fibroblasts, overnight; inhibition, % at 12.6 µM; 350,000 tested, 0.086% active; AID 743247, 2014;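 active = mean inhibition across replicates of 30% or more, regardless of how many single replicates reach that level; inconclusive = mean under 30% yet at least half of replicates reach 30%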
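Measured by – fluorescence 485/525 nm · System – AH1F fibroblast monolayer, labelled fibronectin deposition · Amount – 10000 cells per well · Buffer or medium – serum-reduced DMEM (2% serum) · Doses – single dose, pinned · Also added – fluorescent fibronectin at 24 nM final · Schedule – 1 h cell attachment, overnight exposure to compound and label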
Ecoli rRNA inh: reduced GFP signal of wild-type E. coli, primary screen, bacterial rRNA inhibitor project, GFP/RFP fluorescence, OD600, single point; E. coli WT GFP vs humanized-ribosome RFP mutants, 24 h; active compounds read low; DMSO median 0, no signal -100; GFP signal change (wild-type ribosome), % (no concentration beside the values); 350,000 tested, 1.6% active;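 active = significant combined selectivity score with lowered wild-type GFP, culture density cut under 30%, mutant RFP and density less affected; inactive = any of these conditions unmet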
Each line names hits and unclear results; the compound was inactive in the other large screens; [ ] = remark or other dose.

O=C(NC(=S)N1CCc2ccccc21)c1ccccc1Br	none (no result: S100A4 MyoIIA, Ecoli rRNA inh)
COc1ccc(S(=O)(=O)NNC(=O)C2Cc3c(ccc4ccccc34)O2)cc1 (stereo unspecified)	Env fusion inh 85 (no result: S100A4 MyoIIA, FN deposit inh, Ecoli rRNA inh)
CCCNC(=O)C[C@@H]1CC[C@H]2[C@H](COc3ccc(NC(=O)Cc4cccs4)cc3C(=O)N2C)O1	miR-122 sensor 206.7[16.7 µM] (no result: Vif imaging, S100A4 MyoIIA)
CO[C@@H]1CN(C)C(=O)c2ccc(NC(=O)c3ccc(-c4ccccc4)cc3)cc2OC[C@@H](C)NC[C@H]1C	FN deposit inh 39.7 (no result: Env fusion inh, Vif imaging, miR-122 sensor)
CNC[C@@H]1Oc2ccc(NC(=O)Cn3cnnn3)cc2CC(=O)N([C@@H](C)CO)C[C@@H]1C	none (no result: Env fusion inh, Vif imaging, S100A4 MyoIIA, FN deposit inh)
CC(=O)N(C)C[C@@H]1Oc2cc(-c3ccc(C)cc3)ccc2S(=O)(=O)N([C@@H](C)CO)C[C@H]1C	none (no result: Vif imaging, FN deposit inh)
Cc1ccc2[nH]cc(C(=O)NCc3cccs3)c(=O)c2c1	Ecoli rRNA inh -24 (no result: Env fusion inh, Vif imaging, FN deposit inh)
CC(C)CCN1CCN=C1Nc1ccccc1	Env fusion inh 60
CC(CCC(=O)O)C1CCC2C3CCC4C[C@H](O)CCC4(C)C3CC(=O)C12C (stereo partly specified)	Vif imaging 52.6
O=C1C=C(c2ccc3c(c2)OCO3)C[C@@H](c2ccc3c(c2)OCO3)C1	none
C[C@@H]1CN([C@@H](C)CO)C(=O)c2cccc(NC(=O)CCCCCC(=O)Nc3ccccc3N)c2O[C@H]1CN(C)Cc1ccc(Oc2ccccc2)cc1	none (no result: Env fusion inh, Vif imaging, miR-122 sensor, S100A4 MyoIIA, FN deposit inh)
Nc1cc(Nc2ccc(Br)cc2)nc(N)n1	Ecoli rRNA inh -44 (no result: miR-122 sensor)
OC[C@@H]1CN(Cc2ccccc2)C[C@H](n2cnc3c(NCc4ccncc4)ncnc32)O1	Env fusion inh 59 (no result: Ecoli rRNA inh)
COc1ccccc1C#Cc1ccc2c(c1)O[C@@H](CN(C)Cc1ccncc1)[C@@H](C)CN([C@@H](C)CO)S2(=O)=O	Env fusion inh 45.6[16.7 µM] (no result: Vif imaging, FN deposit inh)
CCC1C/C(=C\c2cc(OC)c(OC)cc2OC)C(=O)/C(=C/c2cc(OC)c(OC)cc2OC)C1 (stereo unspecified)	none (no result: Env fusion inh, miR-122 sensor, S100A4 MyoIIA, FN deposit inh, Ecoli rRNA inh)
COc1ccc(CN(C)C[C@@H]2OCCCC[C@H](C)Oc3ccc(NC(=O)Nc4ccc5c(c4)OCO5)cc3C(=O)N([C@H](C)CO)C[C@@H]2C)cc1	none (no result: Vif imaging)
CC(=O)N(C)c1ccc(OCC(O)Cn2c3ccc(Cl)cc3c3cc(Cl)ccc32)cc1 (stereo unspecified)	Env fusion inh 129.9 (no result: Vif imaging, S100A4 MyoIIA, Ecoli rRNA inh)
O=C(COc1cccc2cccnc12)N/N=C/c1cccn1-c1ccc(F)cc1	Ecoli rRNA inh -41.5 (no result: miR-122 sensor)
COc1ccc(NC(=O)Nc2c(O)ccc3ccccc23)cc1	Ecoli rRNA inh -25.6 (no result: miR-122 sensor)
CN(C)CC(=O)N1CC2(C1)[C@H](c1ccccc1)[C@@H](CO)N2S(=O)(=O)c1ccccc1	none (no result: Env fusion inh, Vif imaging, miR-122 sensor, FN deposit inh)
COc1ccc(/C=C2\SC(=S)N(CCCC(=O)NNC(=O)c3ccccc3O)C2=O)cc1	Env fusion inh 59
COCC(=O)N1[C@H](CO)[C@H]2c3ccccc3N(C(=O)NC(C)C)C[C@H]21	none (no result: Env fusion inh, Vif imaging, FN deposit inh)
CCC(SC1=N/C(=C/c2ccccc2)C(=O)N1c1ccccc1)C(=O)Nc1cc(C)on1 (stereo unspecified)	miR-122 sensor 341
COc1ccc(N2CCN(C(=O)c3ccc(C)cc3)CC2)c([N+](=O)[O-])c1	none (no result: miR-122 sensor, S100A4 MyoIIA, Ecoli rRNA inh)
O=C(N[C@H]1CC[C@@H](CCNS(=O)(=O)c2ccccc2)O[C@@H]1CO)c1cccnc1	none (no result: Vif imaging, miR-122 sensor, FN deposit inh)
C[C@@H]1CN([C@@H](C)CO)C(=O)c2cc(C#C[C@@H](C)O)cnc2O[C@H]1CN(C)C(=O)Cc1ccncc1	S100A4 MyoIIA 87 (no result: Vif imaging)
O=C1C(Nc2ccc(O)cc2)=C/C(=N/S(=O)(=O)c2cccs2)c2ccccc21	Env fusion inh 94.8 (no result: miR-122 sensor)
Cc1ccccc1NC(=O)/C(C#N)=C\c1cc(C)n(-c2ccc(C(=O)O)cc2)c1C	Ecoli rRNA inh -22.9
O=C(CSc1nc2ccccc2c(=O)n1Cc1ccc(Cl)cc1)NCc1cccs1	Env fusion inh 70 (no result: FN deposit inh)
CCCN1[C@@H]2c3ccc(C4=CCCCC4)c(=O)n3C[C@H]1[C@H](CO)[C@H]2C(=O)N1CCOCC1	none (no result: Env fusion inh, Vif imaging, FN deposit inh)
C[C@@H]1CN([C@@H](C)CO)C(=O)c2cccc(NC(=O)c3ccncc3)c2O[C@H]1CN(C)CC1CCCCC1	Env fusion inh 99.4[16.7 µM] (no result: Vif imaging)
O=C(COC(=O)/C=C/c1cccc(Cl)c1)Nc1cccc(S(=O)(=O)NC2=NCCC2)c1	none
C[C@H]1CCCCO[C@H](CN(C)C(=O)Nc2cccc3ccccc23)[C@@H](C)CN([C@@H](C)CO)C(=O)c2cc(NC(=O)NC3CCCCC3)ccc2O1	Env fusion inh 61[16.7 µM] (no result: Vif imaging)
COCC(=O)N(C)C[C@H]1Oc2ncc(Br)cc2C(=O)N([C@@H](C)CO)C[C@@H]1C	none (no result: Vif imaging, FN deposit inh)
COc1ccccc1-c1ccc2c(c1)O[C@@H](CN(C)S(=O)(=O)c1ccccc1)[C@@H](C)CN([C@H](C)CO)S2(=O)=O	none (no result: Vif imaging)
CC1(C)CC(N2CCN(c3ccccc3)CC2)=CC(=[N+]2CCCC2)C1	Env fusion inh 81.0 (no result: S100A4 MyoIIA, Ecoli rRNA inh)
O=C(Cn1cc(C(=O)C(=O)N2CCOCC2)c2ccccc21)Nc1cccc(C(F)(F)F)c1	Vif imaging 70.2 (no result: Env fusion inh)
COc1ccc(NC(=O)CCN2C(=O)C3CC=CCC3C2=O)cc1S(=O)(=O)N1CCCCC1 (stereo unspecified)	Vif imaging 73 (no result: miR-122 sensor)
CO[C@@H]1CN(C)C(=O)c2ccc(NC(=O)C3CCOCC3)cc2OC[C@@H](C)N(Cc2cccnc2)C[C@@H]1C	none (no result: Env fusion inh, Vif imaging, miR-122 sensor)
COc1ccc(CC(=O)OC(C)C(=O)c2ccc(C)cc2)cc1 (stereo unspecified)	Ecoli rRNA inh -30 (no result: miR-122 sensor)
C[C@@H]1CN([C@H](C)CO)C(=O)c2cc(NS(=O)(=O)c3ccc(Cl)cc3)ccc2O[C@@H](C)CCCCO[C@@H]1CN(C)S(=O)(=O)c1cccs1	none (no result: Vif imaging)
CCS(=O)(=O)N[C@H]1C=C[C@@H](CC(=O)NCc2ccc(F)cc2)O[C@H]1CO	none (no result: Vif imaging, FN deposit inh, Ecoli rRNA inh)
C[C@H]1CN([C@@H](C)CO)S(=O)(=O)c2ccc(Br)cc2O[C@@H]1CN(C)Cc1ccccc1	none
Cc1sc2ncnc(Sc3ccccc3C(=O)Nc3ccc(C#N)cc3)c2c1C	Ecoli rRNA inh -23 (no result: miR-122 sensor)
CO[C@H]1CN(C)C(=O)c2cc(NS(C)(=O)=O)ccc2OC[C@H](C)N(Cc2nccs2)C[C@H]1C	none (no result: Vif imaging)
CC(C)(C)NC(=O)C(c1ccccc1)N(C(=O)C1CSC(=O)C1)c1ccccc1 (stereo unspecified)	Env fusion inh 64.7, Vif imaging inconclusive (no result: S100A4 MyoIIA, Ecoli rRNA inh)
O=C(O)c1ccc(NCc2cccnc2)c([N+](=O)[O-])c1	none
Cc1noc(C)c1S(=O)(=O)N(C)C[C@H]1Oc2ccc(NS(C)(=O)=O)cc2C(=O)N([C@H](C)CO)C[C@@H]1C	none (no result: Env fusion inh, Vif imaging, miR-122 sensor, S100A4 MyoIIA, FN deposit inh)
